Results as given in ChEMBL document CHEMBL1156088, “Synthesis and biological activity of novel oxazolidinones” (2009).
Converted amounts (≈) assume the structure as drawn.

Tested on: Staphylococcus aureus
Assay: Antibacterial activity against Staphylococcus aureus 15187 by NCCLS method
Type: functional
Outline: (§1)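 In vitro MIC determination by the NCCLS method against a panel of gram-positive bacteria. Two oxazolidinone reference standards were tested alongside.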

SMILES | MIC
O=C1O[C@@H](CN=C=S)CN1c1ccc(N2CCN(Cc3ccc([N+](=O)[O-])o3)CC2)c(F)c1 | > 16 µg/mL
O=C(NC[C@H]1CN(c2ccc(N3CCN(Cc4ccc([N+](=O)[O-])o4)CC3)c(F)c2)C(=O)O1)c1ccc([N+](=O)[O-])s1 | > 16 µg/mL
O=C(NC[C@H]1CN(c2ccc(N3CCN(Cc4ccc([N+](=O)[O-])o4)CC3)c(F)c2)C(=O)O1)C(Cl)Cl | > 16 µg/mL
O=C(/C=C/c1ccc2c(c1)OCO2)NC[C@H]1CN(c2ccc(N3CCN(Cc4ccc([N+](=O)[O-])o4)CC3)c(F)c2)C(=O)O1 | > 16 µg/mL
O=C(CCl)NC[C@H]1CN(c2ccc(N3CCN(Cc4ccc([N+](=O)[O-])o4)CC3)c(F)c2)C(=O)O1 | 2 µg/mL (≈ 4.03 µM)
O=C1O[C@@H](CNc2ccon2)CN1c1ccc(N2CCN(Cc3ccc([N+](=O)[O-])o3)CC2)c(F)c1 | 2 µg/mL (≈ 4.11 µM)
COC(=S)NC[C@H]1CN(c2ccc(N3CCN(Cc4ccc([N+](=O)[O-])o4)CC3)c(F)c2)C(=O)O1 | 2 µg/mL (≈ 4.05 µM)

Tested on: Staphylococcus aureus
Assay: Antibacterial activity against Staphylococcus aureus ATCC 25923 by NCCLS method
Type: functional
Outline: as §1

SMILES | MIC
O=C1O[C@@H](CN=C=S)CN1c1ccc(N2CCN(Cc3ccc([N+](=O)[O-])o3)CC2)c(F)c1 | > 16 µg/mL
O=C(NC[C@H]1CN(c2ccc(N3CCN(Cc4ccc([N+](=O)[O-])o4)CC3)c(F)c2)C(=O)O1)c1ccc([N+](=O)[O-])s1 | > 16 µg/mL
O=C(NC[C@H]1CN(c2ccc(N3CCN(Cc4ccc([N+](=O)[O-])o4)CC3)c(F)c2)C(=O)O1)C(Cl)Cl | > 16 µg/mL
O=C(/C=C/c1ccc2c(c1)OCO2)NC[C@H]1CN(c2ccc(N3CCN(Cc4ccc([N+](=O)[O-])o4)CC3)c(F)c2)C(=O)O1 | > 16 µg/mL
O=C(CCl)NC[C@H]1CN(c2ccc(N3CCN(Cc4ccc([N+](=O)[O-])o4)CC3)c(F)c2)C(=O)O1 | 2 µg/mL (≈ 4.03 µM)
O=C1O[C@@H](CNc2ccon2)CN1c1ccc(N2CCN(Cc3ccc([N+](=O)[O-])o3)CC2)c(F)c1 | 2 µg/mL (≈ 4.11 µM)
COC(=S)NC[C@H]1CN(c2ccc(N3CCN(Cc4ccc([N+](=O)[O-])o4)CC3)c(F)c2)C(=O)O1 | 2 µg/mL (≈ 4.05 µM)

Tested on: Staphylococcus aureus
Assay: Antibacterial activity against methicillin-resistant Staphylococcus aureus 562 by NCCLS method
Type: functional
Outline: (§2)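 In vitro MIC determined by the NCCLS method against a panel of gram-positive bacteria. Ranbezolid and linezolid were run alongside as reference standards.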

SMILES | MIC
O=C1O[C@@H](CN=C=S)CN1c1ccc(N2CCN(Cc3ccc([N+](=O)[O-])o3)CC2)c(F)c1 | > 16 µg/mL
O=C(NC[C@H]1CN(c2ccc(N3CCN(Cc4ccc([N+](=O)[O-])o4)CC3)c(F)c2)C(=O)O1)c1ccc([N+](=O)[O-])s1 | > 16 µg/mL
O=C(NC[C@H]1CN(c2ccc(N3CCN(Cc4ccc([N+](=O)[O-])o4)CC3)c(F)c2)C(=O)O1)C(Cl)Cl | > 16 µg/mL
O=C(/C=C/c1ccc2c(c1)OCO2)NC[C@H]1CN(c2ccc(N3CCN(Cc4ccc([N+](=O)[O-])o4)CC3)c(F)c2)C(=O)O1 | > 16 µg/mL
O=C(CCl)NC[C@H]1CN(c2ccc(N3CCN(Cc4ccc([N+](=O)[O-])o4)CC3)c(F)c2)C(=O)O1 | 2 µg/mL (≈ 4.03 µM)
O=C1O[C@@H](CNc2ccon2)CN1c1ccc(N2CCN(Cc3ccc([N+](=O)[O-])o3)CC2)c(F)c1 | 2 µg/mL (≈ 4.11 µM)
COC(=S)NC[C@H]1CN(c2ccc(N3CCN(Cc4ccc([N+](=O)[O-])o4)CC3)c(F)c2)C(=O)O1 | 2 µg/mL (≈ 4.05 µM)

Tested on: Staphylococcus aureus
Assay: Antibacterial activity against methicillin-resistant Staphylococcus aureus 33 by NCCLS method
Type: functional
Outline: as §2

SMILES | MIC
O=C1O[C@@H](CN=C=S)CN1c1ccc(N2CCN(Cc3ccc([N+](=O)[O-])o3)CC2)c(F)c1 | > 16 µg/mL
O=C(NC[C@H]1CN(c2ccc(N3CCN(Cc4ccc([N+](=O)[O-])o4)CC3)c(F)c2)C(=O)O1)c1ccc([N+](=O)[O-])s1 | > 16 µg/mL
O=C(NC[C@H]1CN(c2ccc(N3CCN(Cc4ccc([N+](=O)[O-])o4)CC3)c(F)c2)C(=O)O1)C(Cl)Cl | > 16 µg/mL
O=C(/C=C/c1ccc2c(c1)OCO2)NC[C@H]1CN(c2ccc(N3CCN(Cc4ccc([N+](=O)[O-])o4)CC3)c(F)c2)C(=O)O1 | > 16 µg/mL
O=C(CCl)NC[C@H]1CN(c2ccc(N3CCN(Cc4ccc([N+](=O)[O-])o4)CC3)c(F)c2)C(=O)O1 | 2 µg/mL (≈ 4.03 µM)
O=C1O[C@@H](CNc2ccon2)CN1c1ccc(N2CCN(Cc3ccc([N+](=O)[O-])o3)CC2)c(F)c1 | 2 µg/mL (≈ 4.11 µM)
COC(=S)NC[C@H]1CN(c2ccc(N3CCN(Cc4ccc([N+](=O)[O-])o4)CC3)c(F)c2)C(=O)O1 | 2 µg/mL (≈ 4.05 µM)

Tested on: Enterococcus faecalis
Assay: Antibacterial activity against Enterococcus faecalis ATCC 29212 by NCCLS method
Type: functional
Outline: as §1

SMILES | MIC
O=C1O[C@@H](CN=C=S)CN1c1ccc(N2CCN(Cc3ccc([N+](=O)[O-])o3)CC2)c(F)c1 | > 16 µg/mL
O=C(NC[C@H]1CN(c2ccc(N3CCN(Cc4ccc([N+](=O)[O-])o4)CC3)c(F)c2)C(=O)O1)c1ccc([N+](=O)[O-])s1 | > 16 µg/mL
O=C(NC[C@H]1CN(c2ccc(N3CCN(Cc4ccc([N+](=O)[O-])o4)CC3)c(F)c2)C(=O)O1)C(Cl)Cl | > 16 µg/mL
O=C(/C=C/c1ccc2c(c1)OCO2)NC[C@H]1CN(c2ccc(N3CCN(Cc4ccc([N+](=O)[O-])o4)CC3)c(F)c2)C(=O)O1 | > 16 µg/mL
O=C(CCl)NC[C@H]1CN(c2ccc(N3CCN(Cc4ccc([N+](=O)[O-])o4)CC3)c(F)c2)C(=O)O1 | 2 µg/mL (≈ 4.03 µM)
O=C1O[C@@H](CNc2ccon2)CN1c1ccc(N2CCN(Cc3ccc([N+](=O)[O-])o3)CC2)c(F)c1 | 2 µg/mL (≈ 4.11 µM)
COC(=S)NC[C@H]1CN(c2ccc(N3CCN(Cc4ccc([N+](=O)[O-])o4)CC3)c(F)c2)C(=O)O1 | 1 µg/mL (≈ 2.03 µM)

Tested on: Enterococcus faecium
Assay: Antibacterial activity against vancomycin-resistant Enterococcus faecium 6A by NCCLS method
Type: functional
Outline: as §2

SMILES | MIC
O=C1O[C@@H](CN=C=S)CN1c1ccc(N2CCN(Cc3ccc([N+](=O)[O-])o3)CC2)c(F)c1 | > 16 µg/mL
O=C(NC[C@H]1CN(c2ccc(N3CCN(Cc4ccc([N+](=O)[O-])o4)CC3)c(F)c2)C(=O)O1)c1ccc([N+](=O)[O-])s1 | > 16 µg/mL
O=C(NC[C@H]1CN(c2ccc(N3CCN(Cc4ccc([N+](=O)[O-])o4)CC3)c(F)c2)C(=O)O1)C(Cl)Cl | > 16 µg/mL
O=C(/C=C/c1ccc2c(c1)OCO2)NC[C@H]1CN(c2ccc(N3CCN(Cc4ccc([N+](=O)[O-])o4)CC3)c(F)c2)C(=O)O1 | > 16 µg/mL
O=C(CCl)NC[C@H]1CN(c2ccc(N3CCN(Cc4ccc([N+](=O)[O-])o4)CC3)c(F)c2)C(=O)O1 | 2 µg/mL (≈ 4.03 µM)
O=C1O[C@@H](CNc2ccon2)CN1c1ccc(N2CCN(Cc3ccc([N+](=O)[O-])o3)CC2)c(F)c1 | 2 µg/mL (≈ 4.11 µM)
COC(=S)NC[C@H]1CN(c2ccc(N3CCN(Cc4ccc([N+](=O)[O-])o4)CC3)c(F)c2)C(=O)O1 | 1 µg/mL (≈ 2.03 µM)

Tested on: Streptococcus pyogenes
Assay: Antibacterial activity against Streptococcus pyogenes ATCC 19615 by NCCLS method
Type: functional
Outline: as §1

SMILES | MIC
O=C1O[C@@H](CN=C=S)CN1c1ccc(N2CCN(Cc3ccc([N+](=O)[O-])o3)CC2)c(F)c1 | > 16 µg/mL
O=C(NC[C@H]1CN(c2ccc(N3CCN(Cc4ccc([N+](=O)[O-])o4)CC3)c(F)c2)C(=O)O1)c1ccc([N+](=O)[O-])s1 | > 16 µg/mL
O=C(NC[C@H]1CN(c2ccc(N3CCN(Cc4ccc([N+](=O)[O-])o4)CC3)c(F)c2)C(=O)O1)C(Cl)Cl | > 16 µg/mL
O=C(/C=C/c1ccc2c(c1)OCO2)NC[C@H]1CN(c2ccc(N3CCN(Cc4ccc([N+](=O)[O-])o4)CC3)c(F)c2)C(=O)O1 | > 16 µg/mL
O=C(CCl)NC[C@H]1CN(c2ccc(N3CCN(Cc4ccc([N+](=O)[O-])o4)CC3)c(F)c2)C(=O)O1 | 0.5 µg/mL (≈ 1.01 µM)
O=C1O[C@@H](CNc2ccon2)CN1c1ccc(N2CCN(Cc3ccc([N+](=O)[O-])o3)CC2)c(F)c1 | 1 µg/mL (≈ 2.06 µM)
COC(=S)NC[C@H]1CN(c2ccc(N3CCN(Cc4ccc([N+](=O)[O-])o4)CC3)c(F)c2)C(=O)O1 | 1 µg/mL (≈ 2.03 µM)

Tested on: Streptococcus pneumoniae
Assay: Antibacterial activity against Streptococcus pneumoniae ATCC 6303 by NCCLS method
Type: functional
Outline: as §1

SMILES | MIC
O=C1O[C@@H](CN=C=S)CN1c1ccc(N2CCN(Cc3ccc([N+](=O)[O-])o3)CC2)c(F)c1 | > 16 µg/mL
O=C(NC[C@H]1CN(c2ccc(N3CCN(Cc4ccc([N+](=O)[O-])o4)CC3)c(F)c2)C(=O)O1)c1ccc([N+](=O)[O-])s1 | > 16 µg/mL
O=C(NC[C@H]1CN(c2ccc(N3CCN(Cc4ccc([N+](=O)[O-])o4)CC3)c(F)c2)C(=O)O1)C(Cl)Cl | > 16 µg/mL
O=C(/C=C/c1ccc2c(c1)OCO2)NC[C@H]1CN(c2ccc(N3CCN(Cc4ccc([N+](=O)[O-])o4)CC3)c(F)c2)C(=O)O1 | > 16 µg/mL
O=C(CCl)NC[C@H]1CN(c2ccc(N3CCN(Cc4ccc([N+](=O)[O-])o4)CC3)c(F)c2)C(=O)O1 | 0.5 µg/mL (≈ 1.01 µM)
O=C1O[C@@H](CNc2ccon2)CN1c1ccc(N2CCN(Cc3ccc([N+](=O)[O-])o3)CC2)c(F)c1 | 1 µg/mL (≈ 2.06 µM)
COC(=S)NC[C@H]1CN(c2ccc(N3CCN(Cc4ccc([N+](=O)[O-])o4)CC3)c(F)c2)C(=O)O1 | 0.5 µg/mL (≈ 1.01 µM)
